# Measurements as given in paper PMC9826267 (Chembiochem, 2022).
# How the values were obtained:
# GlnA4Sc = molecular target: T1, GlnA4Sc (Streptomyces coelicolor, UniProt O88070); experiment: GlnA4Sc enzyme activity assay; assay type: biochemical
# T1 sequence (O88070 1-462): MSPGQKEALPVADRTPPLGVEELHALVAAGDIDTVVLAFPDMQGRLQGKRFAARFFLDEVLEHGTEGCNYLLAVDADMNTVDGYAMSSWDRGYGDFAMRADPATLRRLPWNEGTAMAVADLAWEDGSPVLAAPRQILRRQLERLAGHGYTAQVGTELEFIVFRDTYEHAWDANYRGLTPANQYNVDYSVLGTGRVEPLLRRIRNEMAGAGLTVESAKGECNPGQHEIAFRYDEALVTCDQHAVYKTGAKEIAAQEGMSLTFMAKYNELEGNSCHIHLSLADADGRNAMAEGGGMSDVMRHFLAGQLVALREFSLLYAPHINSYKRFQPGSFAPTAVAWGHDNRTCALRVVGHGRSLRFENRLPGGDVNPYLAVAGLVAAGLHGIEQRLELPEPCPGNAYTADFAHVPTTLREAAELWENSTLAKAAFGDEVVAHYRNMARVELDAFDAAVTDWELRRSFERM
# GlnA1Mt = GlnA1Mt (Mycobacterium tuberculosis, UniProt P9WN39); assay type: biochemical; settings: at 5 mM (SI Figure 2)
# Sequence of GlnA1Mt (P9WN39 whole entry): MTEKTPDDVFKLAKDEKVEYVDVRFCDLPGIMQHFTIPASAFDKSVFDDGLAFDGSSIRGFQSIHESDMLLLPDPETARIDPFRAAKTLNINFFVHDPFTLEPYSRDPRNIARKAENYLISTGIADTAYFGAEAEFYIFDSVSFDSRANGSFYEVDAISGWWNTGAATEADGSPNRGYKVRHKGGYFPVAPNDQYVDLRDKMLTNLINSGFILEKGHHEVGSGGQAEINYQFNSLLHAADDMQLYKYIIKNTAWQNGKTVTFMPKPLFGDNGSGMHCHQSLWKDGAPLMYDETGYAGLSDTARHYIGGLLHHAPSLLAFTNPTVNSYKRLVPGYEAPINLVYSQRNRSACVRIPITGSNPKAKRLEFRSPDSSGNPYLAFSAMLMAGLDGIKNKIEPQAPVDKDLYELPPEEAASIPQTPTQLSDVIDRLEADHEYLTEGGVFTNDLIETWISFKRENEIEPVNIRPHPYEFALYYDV
# S. coelicolor M145 = experiment: S. coelicolor growth assay; assay type: cell-based, Streptomyces coelicolor
# In short: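 S. coelicolor M145 grown in defined Evans medium with 25 mM ammonium chloride, L-glutamine or ethanolamine hydrochloride as sole nitrogen source. Test compound added at final 100, 50, 25, 12.5, 6.25, 3.125, 1.562, 0.781 or 0 μM. Cultures shaken at 180 rpm for 7 days at 30 °C. Phase-contrast images taken at x400; hyphae thickness used to quantify growth.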
SMILES,IC50 (GlnA4Sc),Activity against GlnA1Mt (in words) (GlnA1Mt),"Hyphae thickness with additional glutamine (rescue) (S. coelicolor M145; 100 μM inhibitor, additional glutamine as alternative nitrogen source)","Non-specific toxic effects (in words) (S. coelicolor M145; 100 μM, glutamine rescue control experiment)","Size of mycelial agglomerates (in words) (S. coelicolor M145; lowest tested concentration 0.78 μM, ethanolamine as nitrogen source)",Inhibition of GlnA4Sc activity (in words) (GlnA4Sc; Figure 1a/1b)
"N=S(=O)(CCCCO)CC[C@H](N)C(=O)O (stereo partly drawn) [7 c, (2S)‐2‐Amino‐4‐(4‐hydroxybutylsulfonimidoyl)butanoic acid]",79.3 µM,,,,,
"N=S(=O)(CCCO)CC[C@H](N)C(=O)O (stereo partly drawn) [7 b, (2S)‐2‐Amino‐4‐(3‐hydroxypropylsulfonimidoyl)butanoic acid]",12.3 µM,neither 7 b nor 8 showed activity,1.11 μm,excludes any non‐specific toxic effects,reduced the size of the mycelial agglomerates,
"N=S(=O)(CCO)CC[C@H](N)C(=O)O (stereo partly drawn) [7 a, (2S)‐2‐Amino‐4‐(2‐hydroxyethylsulfonimidoyl)butanoic acid]",2170 µM,,,,,
"CS(=O)(CC[C@H](N)C(=O)O)=NCCO (stereo partly drawn) [compound 8, (2S)‐2‐Amino‐4‐(N‐(2‐hydroxyethyl)‐methylsulfonimidoyl)butanoic acid]",659 µM,neither 7 b nor 8 showed activity,,,,inhibited
